Results: ChEMBL document CHEMBL4627246, “Pyroglutamide-Based P2X7 Receptor Antagonists Targeting Inflammatory Bowel Disease” (J Med Chem, 2020)
Calls of active or inactive are those of the source. Unless noted, no cut-off for these calls is given here.

Assays:
[1] = Metabolic stability in human hepatocytes; type: ADME, cell-based, Hepatocyte
[2] = target: T1, P2X purinoceptor 7 (Homo sapiens) (UniProt Q99572); assay: Antagonist activity at P2X7 receptor in human THP-1 cells assessed as inhibition of LPS and BzATP-induced IL-1beta production at 10^-6 mol/L pretreated with compound followed by LPS/BzATP addition and measured after 2 to 6 hrs by ELISA; type: cell-based; conditions: TDE = time-dependent effect
T1 sequence (whole entry): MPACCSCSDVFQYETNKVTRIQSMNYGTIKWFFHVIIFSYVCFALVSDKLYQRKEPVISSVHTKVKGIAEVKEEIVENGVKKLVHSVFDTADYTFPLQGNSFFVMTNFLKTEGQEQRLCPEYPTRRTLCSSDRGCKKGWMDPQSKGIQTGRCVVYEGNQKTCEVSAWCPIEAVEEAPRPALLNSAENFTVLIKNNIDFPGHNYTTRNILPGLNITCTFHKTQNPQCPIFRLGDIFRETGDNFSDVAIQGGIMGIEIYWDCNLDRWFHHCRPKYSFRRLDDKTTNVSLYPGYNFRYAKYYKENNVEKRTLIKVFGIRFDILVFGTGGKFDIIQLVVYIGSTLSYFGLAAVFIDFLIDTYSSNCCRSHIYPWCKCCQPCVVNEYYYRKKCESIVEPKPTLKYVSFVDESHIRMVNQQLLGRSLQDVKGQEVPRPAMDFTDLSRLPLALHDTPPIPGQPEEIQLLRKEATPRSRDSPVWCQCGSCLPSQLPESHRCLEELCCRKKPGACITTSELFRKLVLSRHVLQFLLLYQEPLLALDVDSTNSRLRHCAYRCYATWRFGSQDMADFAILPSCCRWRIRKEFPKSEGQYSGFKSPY
Summary of the method: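 PMA (100nM)-differentiated THP-1 macrophages (RPMI 1640, 10% FCS), 10^6 cells, pretreated with antagonist at […], then challenged with LPS 10 μmol/L and BzATP 70 μmol/L at 37 °C, 5% CO2; IL1β measured by ELISA, including the 6 h point; mean ± SD, P<0.05 significant.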

[3] = target: T2, P2X purinoceptor 1 (Homo sapiens) (UniProt P51575); assay: Antagonist activity at P2X1 receptor in human platelet assessed as inhibition of thrombin-induced platelet aggregation at 10 '-5 to 10^-6 mol/L pretreated with compound and LPS/BzATP for 10 mins followed by thrombin addition and measured for 8 mins by aggregometry analysis; type: cell-based
T2 sequence (whole entry): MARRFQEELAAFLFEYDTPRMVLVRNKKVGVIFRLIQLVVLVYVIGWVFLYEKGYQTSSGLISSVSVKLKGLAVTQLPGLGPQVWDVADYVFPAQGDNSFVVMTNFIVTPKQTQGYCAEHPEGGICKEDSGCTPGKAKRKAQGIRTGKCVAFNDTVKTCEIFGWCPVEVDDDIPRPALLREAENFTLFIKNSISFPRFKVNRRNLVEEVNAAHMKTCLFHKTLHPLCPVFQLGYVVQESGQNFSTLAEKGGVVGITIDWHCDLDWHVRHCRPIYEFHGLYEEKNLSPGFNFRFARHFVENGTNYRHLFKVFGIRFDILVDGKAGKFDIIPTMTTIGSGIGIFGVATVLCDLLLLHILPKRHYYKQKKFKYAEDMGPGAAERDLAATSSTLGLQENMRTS

[4] = Metabolic stability in human liver microsomes assessed as half life at 0.2 mg/ml incubated for 60 mins by UPLC/MS-MS analysis; type: ADME, Microsome
[5] = Drug metabolism in mouse measured after 40 mins; type: ADME; conditions: read-out: Drug metabolism
[6] = target: T1, P2X purinoceptor 7 (Homo sapiens); assay: Antagonist activity at P2X7R in human THP1 cells assessed as inhibition of LPS and BzATP-induced ROS production at 10^-5 mol/L pretreated with compound followed by LPS/BzATP addition and measured up to 5 hrs by kinetic chemiluminescence based fluorometric analysis; type: cell-based; conditions: THP-1
Summary of the method: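 PMA-differentiated THP-1 macrophages (10^5 cells) in RPMI 1640 + 10% FBS pretreated with antagonist at 10^-5 mol/L, then LPS 10 μmol/L plus BzATP 70 μmol/L at 37 °C, 5% CO2; horseradish peroxidase (50 μg/mL) and luminol (50 μM) mixture added, chemiluminescence read on a fluorometer; cell-free H2O2 serves as positive control.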

[7] = target: T3, P2X purinoceptor 7 (Homo sapiens, UniProt Q99572); assay: Displacement of [3H]-A804598 from human P2X7 expressed in human HEK293 cell membrane incubated for 1 hr by microplate scintillation counting method; type: cell membranes
T3 sequence (Q99572 whole entry): T1 sequence (whole entry)

[8] = target: T1, P2X purinoceptor 7 (Homo sapiens); assay: Antagonist activity at P2X7 receptor in human THP-1 cells assessed as inhibition of LPS and BzATP-induced IL-1beta production at 10^-5 mol/L pretreated with compound followed by LPS/BzATP addition and measured after 2 to 6 hrs by ELISA; type: cell-based
Summary of the method: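 THP-1 monocytes grown in RPMI 1640 + 10% FCS, differentiated to macrophages with PMA (100nM); 10^6 cells pretreated with antagonist at 10^-5 mol/L, then exposed to LPS 10 μmol/L plus BzATP 70 μmol/L at 37 °C, 5% CO2; IL1β quantified by ELISA in samples at 2, 4 and 6 h; mean ± SD, significance P<0.05.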

[9] = test system: HEK293; assay: Cytotoxicity against human HEK293 cells assessed as reduction in cell viability at 10^-5 mol/L incubated for 72 hrs; type: cell-based; conditions: hek293, 72 h, 10 µM
Summary of the method: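 Wild-type and P2RX7-transfected HEK293 cells exposed to compound for 72 hours; viability compared against untreated control.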

[10] = Solubility of compound in saline at 1mg/ml; type: physicochemical; conditions: buffer
[11] = target: T1, P2X purinoceptor 7 (Homo sapiens); assay: Inhibition of human P2X7 expressed in human HEK293 cells assessed as reduction in BzATP-stimulated TO-PRO-3 incorporation at 10 uM preincubated with compound and TO-PRO-3 for 15 mins prior to BzATP addition and measured after 1 hr by Fluo-3AM dye based flow cytometry relative to control; type: cell-based
Summary of the method: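 HEK-293 cells overexpressing human P2RX7 loaded with Fluo-3 AM, then incubated with TO-PRO-3 (large pore uptake) and propidium iodide (viability) plus compound (10⁻⁵ M single point) for 15 min before BzATP 100 µM. After 1 h, flow cytometry; percentage of Fluo-3/TO-PRO-3 double-positive cells calculated. Mean of n ≥ 2 with positive control.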

[12] = Metabolic stability in human liver microsomes assessed as intrinsic clearance at 0.2 mg/ml incubated for 60 mins by UPLC/MS-MS analysis; type: ADME, Microsome; conditions: read-out: CLH
[13] = target: T1, P2X purinoceptor 7 (Homo sapiens); assay: Antagonist activity at P2X7R in human THP1 cells assessed as inhibition of LPS and BzATP-induced mature form of IL-1beta expression in whole cell extract at 10^-6 mol/L pretreated with compound followed by LPS/BzATP addition and measured after 2 to 6 hrs by Western blot analysis; type: cell-based; conditions: THP-1
[14] = target: T1, P2X purinoceptor 7 (Homo sapiens); assay: Antagonist activity at P2X7R in human THP1 cells assessed as inhibition of LPS and BzATP-induced mature form of IL-1beta expression in cells supernatant at 10^-6 mol/L pretreated with compound followed by LPS/BzATP addition and measured after 2 to 6 hrs by Western blot analysis; type: cell-based; conditions: THP-1
[15] = target: T1, P2X purinoceptor 7 (Homo sapiens); assay: Antagonist activity at P2X7R in human THP1 cells assessed as inhibition of LPS and BzATP-induced IL-1beta expression by measuring increase in proIL-1beta expression in cell supernatant extract at 10^-6 mol/L pretreated with compound followed by LPS/BzATP addition and measured after 6 hrs by Western blot analysis; type: cell-based; conditions: THP-1
[16] = target: T1, P2X purinoceptor 7 (Homo sapiens); assay: Antagonist activity at P2X7R in human THP1 cells assessed as inhibition of LPS and BzATP-induced cell death at 10^-6 mol/L pretreated with compound followed by LPS/BzATP addition and measured after 6 hrs by sytox green dye based flow cytometry; conditions: THP-1
[17] = target: T1, P2X purinoceptor 7 (Homo sapiens); assay: Antagonist activity at P2X7R in human THP1 cells assessed as inhibition of LPS and BzATP-induced cell death at 10^-6 mol/L pretreated with compound followed by LPS/BzATP addition and measured after 4 hrs by sytox green dye based flow cytometry; conditions: THP-1
[18] = test system: Mus musculus; assay: Antiinflammatory activity against DSS-induced colitis C57BL/6J mouse model assessed as decrease in inflammation level in colon at 2.5 mg/kg, ip administered daily and measured after day 14 by hematoxylin and eosin staining based microscopic analysis; type: functional; conditions: 336 h
Summary of the method: (§1)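 DSS colitis in WT mice: 3.8% DSS in drinking water days 1–5, then tap water for 10 days; compound 2.5 mg/kg given i.p. daily in 10% DMSO/PBS; cohorts of 10 mice per group, placebo as comparator; weight loss and clinical disease score tracked; colon sections at day 14 stained with H&E and histologically scored; data as mean ± SEM.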

[19] = target: T1, P2X purinoceptor 7 (Homo sapiens); assay: Antagonist activity at P2X7R in human THP1 cells assessed as inhibition of LPS and BzATP-induced ROS production at 10^-6mol/L pretreated with compound followed by LPS/BzATP addition and measured after 4 hrs by kinetic chemiluminescence based fluorometric analysis; type: cell-based; conditions: THP-1
Summary of the method: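 Differentiated THP-1 macrophages (10^5 cells, RPMI 1640 + 10% FBS) pretreated with antagonist at 10^-6 mol/L before LPS (10 μmol/L) and BzATP (70 μmol/L), 37 °C, 5% CO2; ROS detected as luminol (50 μM)/horseradish peroxidase (50 μg/mL) chemiluminescence on a fluorometer; H2O2 without cells as positive control.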

[20] = test system: Mus musculus; assay: Antiinflammatory activity against DSS-induced colitis C57BL/6J mouse model assessed as areas of normal colonic mucosa with straight and larger crypts on muscularis mucosa at 2.5 mg/kg, ip administered daily and measured after day 14 by hematoxylin and eosin staining based microscopic analysis; type: functional, organism-based; summary of the method: as §1

Structure (SMILES) | Stability [1] | inhibition [2] | half-life [4] [min] | metabolised at 40 min [5] [%] | inhibition [6] | IC50 [7] [nM] | Ki [7] [nM] | inhibition [8] | inhibition [11] | microsomal CLint [12] [µL/min/mg] | further results
O=C(NCc1ccc(Cl)cc1Cl)[C@@H]1CCC(=O)N1c1ccco1 | Unstable | Tde | 5.2 | 99.2 | Active | 575 | 118 | Active | 94% | 411 | Activity [3]: inactive; Activity [9]: Non-Toxic; solubility [10]: Insoluble
O=C(NCc1cccc(C(F)(F)F)c1Cl)[C@@H]1CCC(=O)N1c1cccs1 | Unstable | Tde | 3.8 | 99.7 | Active | 218 | 44 | Active | 100% | 530 | inhibition [13]: Active; Activity [3]: inactive; inhibition [14]: Active; inhibition [15]: Active; Activity [9]: Non-Toxic; solubility [10]: Insoluble
CN1C(=O)CC[C@H]1C(=O)NCc1ccc(Cl)cc1Cl | Stable | Tde | 619 | 5.1 | Active | 862 | 176 | Active | 100% | 3.6 | inhibition [16]: inactive; inhibition [17]: Active; inhibition in vivo at 2.5 mg/kg [18]: 42 to 50%; inhibition [19]: Active; Activity [20]: Active
O=C(NCc1ccc(Cl)cc1Cl)[C@@H]1CCC(=O)N1c1ccoc1 | Unstable | Tde | 2.9 | 99.9 | Active | 422 | 86 | Active | 85% | 630 | Activity [3]: inactive; Activity [9]: Non-Toxic; solubility [10]: Insoluble
COC(=O)[C@@H]1CCC(=O)N1 |  |  |  |  |  |  |  |  | inactive |  | 
COC(=O)[C@@H]1COC(=O)N1 |  |  |  |  |  |  |  |  | inactive |  | 
CN(C)/C=C1\C[C@H]2C(=O)N(CCc3ccccc3)C(N(C)C)N2C1=O (stereo not given in full) |  |  |  |  |  |  |  |  | 0% |  | 
CN(C)/C=C1\C[C@@H](C(=O)NCc2ccc(Cl)cc2Cl)NC1=O |  |  |  |  |  |  |  |  | 53% |  | 
COC(=O)[C@@H]1CCC(=O)N1C(c1ccc(Cl)cc1)c1ccc(Cl)cc1 |  |  |  |  |  |  |  |  | inactive |  | 
O=C(NCc1ccccc1)[C@@H]1CCC(=O)N1Cc1ccccc1 |  |  |  |  |  |  |  |  | 0% |  | 
Cc1ccc(CN2C(=O)CC[C@H]2C(=O)NCCc2ccccc2)cc1 |  |  |  |  |  |  |  |  | 0% |  | 
COc1ccc(NC(=O)[C@@H]2CCC(=O)N2)c(OC)c1 |  |  |  |  |  |  |  |  | inactive |  | 
